# Key:
# [1] = molecular target: Epidermal growth factor receptor (Homo sapiens, UniProt P00533); assay: Inhibition of EGFR tyrosine kinase (unknown origin) using poly (Glu,Tyr) as substrate after 30 mins by ADP-GloTM assay
# MDA-MB-468 = assay: Cytotoxicity against human MDA-MB-468 cells after 48 hrs by SRB assay; type: functional; settings: MDA-MB-468, 48 h
# In short: (§1)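 NCI 60-panel five-dose screen. Cells in RPMI 1640 with 5% FBS and 2 mM L-glutamine are plated at 5000–40,000 cells/well by doubling time and preincubated 24 h at 37 °C in 5% CO2. Drug in DMSO is tested at 0.01, 0.1, 1, 10 and 100 μM for 48 h. Cells are TCA-fixed, stained with SRB and read at 515 nm. GI50 is the concentration giving 50% reduction in net protein increase relative to time-zero and control plates.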
# MDA-MB-231 = assay: Cytotoxicity against human MDA-MB-231/ATCC cells after 48 hrs by SRB assay; type: functional; settings: MDA-MB-231, 48 h
# In short: (§2)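 NCI 60-panel five-dose screen. Cells in RPMI 1640 with 5% FBS and 2 mM L-glutamine, plated at 5000–40,000 cells/well by doubling time, preincubated 24 h at 37 °C/5% CO2. Drug from DMSO stock added at 0.01, 0.1, 1, 10 and 100 µM, then 48 h. TCA fixation, SRB stain, absorbance at 515 nm, time-zero plates included. GI50 = 50% reduction in net protein increase versus control.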
# TK-10 = assay: Cytotoxicity against human TK10 cells after 48 hrs by SRB assay; type: functional; settings: TK-10, 48 h
# In short: (§3)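 NCI 60 five-dose screen. Cells in RPMI 1640 with 5% FBS and 2 mM L-glutamine, plated at 5000–40,000 cells/well by doubling time, pre-incubated 24 h at 37 °C, 5% CO2. Time-zero plates TCA-fixed at drug addition. Final concentrations 0.01, 0.1, 1, 10 and 100 µM (DMSO stock), 48 h exposure. TCA fixation, 0.4% SRB stain, absorbance 515 nm. GI50 from [(Ti−Tz)/(C−Tz)]×100 = 50.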
# CAKI-1 = assay: Cytotoxicity against human Caki1 cells after 48 hrs by SRB assay; type: functional; settings: CAKI-1, 48 h; in short: as §2
# SK-OV-3 = assay: Cytotoxicity against human SKOV3 cells after 48 hrs by SRB assay; type: functional; settings: SK-OV-3, 48 h; in short: as §1
# OVCAR-4 = assay: Cytotoxicity against human OVCAR4 cells after 48 hrs by SRB assay; type: functional; settings: OVCAR-4, 48 h; in short: as §1
# OVCAR-5 = assay: Cytotoxicity against human OVCAR5 cells after 48 hrs by SRB assay; type: functional; settings: OVCAR-5, 48 h; in short: as §1
# UACC-257 = assay: Cytotoxicity against human UACC257 cells after 48 hrs by SRB assay; type: functional; settings: UACC-257, 48 h; in short: as §3
# UACC-62 = assay: Cytotoxicity against human UACC62 cells after 48 hrs by SRB assay; type: functional; settings: UACC-62, 48 h; in short: as §3
# SK-MEL-2 = assay: Cytotoxicity against human SK-MEL-2 cells after 48 hrs by SRB assay; type: functional; settings: SK-MEL-2, 48 h; in short: as §1
# SNB-19 = assay: Cytotoxicity against human SNB19 cells after 48 hrs by SRB assay; type: functional; settings: SNB-19, 48 h; in short: as §1
# SF-268 = assay: Cytotoxicity against human SF268 cells after 48 hrs by SRB assay; type: functional; settings: SF-268, 48 h; in short: as §1
# KM12 = assay: Cytotoxicity against human KM12 cells after 48 hrs by SRB assay; type: functional; settings: KM12, 48 h; in short: as §2
# SW-620 = assay: Cytotoxicity against human SW620 cells after 48 hrs by SRB assay; type: functional; settings: SW-620, 48 h; in short: as §3
# HCT-116 = assay: Cytotoxicity against human HCT116 cells after 48 hrs by SRB assay; type: functional; settings: HCT-116, 48 h; in short: as §2
# HCC 2998 = assay: Cytotoxicity against human HCC2998 cells after 48 hrs by SRB assay; type: functional; settings: HCC 2998, 48 h; in short: as §2
# COLO 205 = assay: Cytotoxicity against human COLO205 cells after 48 hrs by SRB assay; type: functional; settings: COLO 205, 48 h; in short: as §2
# NCI-H460 = assay: Cytotoxicity against human NCI-H460 cells after 48 hrs by SRB assay; type: functional; settings: NCI-H460, 48 h; in short: as §1
# NCI-H322M = assay: Cytotoxicity against human NCI-H322M cells after 48 hrs by SRB assay; type: functional; in short: as §1
# NCI-H226 = assay: Cytotoxicity against human NCI-H226 cells after 48 hrs by SRB assay; type: functional; settings: NCI-H226, 48 h; in short: as §1
# HOP-62 = assay: Cytotoxicity against human HOP62 cells after 48 hrs by SRB assay; type: functional; settings: HOP-62, 48 h; in short: as §2
# A549 = assay: Cytotoxicity against human A549/ATCC cells after 48 hrs by SRB assay; type: functional; settings: A549, 48 h; in short: as §2
# SR = assay: Cytotoxicity against human SR cells after 48 hrs by SRB assay; type: functional; in short: as §1
# RPMI-8226 = assay: Cytotoxicity against human RPMI8226 cells after 48 hrs by SRB assay; type: functional; settings: RPMI-8226, 48 h; in short: as §1
# CCRF-CEM = assay: Cytotoxicity against human CCRF-CEM cells after 48 hrs by SRB assay; type: functional; in short: as §2
# [2] = read-out: LC50 (the source's name)
# Epidermal growth factor receptor, sequence (P00533 whole entry): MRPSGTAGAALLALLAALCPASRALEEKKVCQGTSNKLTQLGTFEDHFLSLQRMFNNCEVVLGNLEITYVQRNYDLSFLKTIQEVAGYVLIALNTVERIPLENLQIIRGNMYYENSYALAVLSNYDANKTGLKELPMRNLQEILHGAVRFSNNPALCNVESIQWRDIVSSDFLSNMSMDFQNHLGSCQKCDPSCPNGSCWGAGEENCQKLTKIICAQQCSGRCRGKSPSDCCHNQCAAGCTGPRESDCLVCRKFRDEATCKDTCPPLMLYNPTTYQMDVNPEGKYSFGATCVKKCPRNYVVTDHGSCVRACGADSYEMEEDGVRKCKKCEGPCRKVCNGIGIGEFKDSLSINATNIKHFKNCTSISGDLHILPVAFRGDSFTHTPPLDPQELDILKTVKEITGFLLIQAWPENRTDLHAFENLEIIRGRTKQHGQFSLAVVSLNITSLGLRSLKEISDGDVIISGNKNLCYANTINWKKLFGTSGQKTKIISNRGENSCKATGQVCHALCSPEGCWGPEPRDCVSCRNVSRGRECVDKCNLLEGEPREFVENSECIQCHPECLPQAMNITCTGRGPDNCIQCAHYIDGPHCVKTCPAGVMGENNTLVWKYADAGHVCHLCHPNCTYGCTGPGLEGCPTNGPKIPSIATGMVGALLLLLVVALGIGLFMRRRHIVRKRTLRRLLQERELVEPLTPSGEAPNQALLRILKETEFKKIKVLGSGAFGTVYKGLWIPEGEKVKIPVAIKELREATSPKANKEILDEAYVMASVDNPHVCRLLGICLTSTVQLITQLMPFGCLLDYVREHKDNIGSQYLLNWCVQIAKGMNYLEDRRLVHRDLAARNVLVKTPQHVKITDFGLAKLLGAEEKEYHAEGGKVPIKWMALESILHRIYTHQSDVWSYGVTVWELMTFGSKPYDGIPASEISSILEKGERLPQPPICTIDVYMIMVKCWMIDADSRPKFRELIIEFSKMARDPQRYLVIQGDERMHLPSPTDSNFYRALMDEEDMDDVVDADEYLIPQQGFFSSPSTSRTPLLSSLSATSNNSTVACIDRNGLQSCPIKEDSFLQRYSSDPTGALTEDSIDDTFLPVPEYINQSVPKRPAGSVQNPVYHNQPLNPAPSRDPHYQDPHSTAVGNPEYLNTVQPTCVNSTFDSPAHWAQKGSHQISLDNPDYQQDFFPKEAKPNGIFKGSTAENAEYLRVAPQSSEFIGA
compound,measurement,setting,value
NC(=O)Nc1ccc2ncnc(Nc3ccc(Cl)cc3)c2c1,IC50,[1],0.061 µM
same,GI50,MDA-MB-468,1.09 µM
same,TGI,MDA-MB-468,3.95 µM
same,CC50,MDA-MB-468; [2],> 100 µM
same,GI50,MDA-MB-231,8.92 µM
same,TGI,MDA-MB-231,37.7 µM
same,CC50,MDA-MB-231; [2],> 100 µM
same,GI50,TK-10,0.98 µM
same,TGI,TK-10,16.2 µM
same,CC50,TK-10; [2],> 100 µM
same,GI50,CAKI-1,1.33 µM
same,TGI,CAKI-1,21.5 µM
same,CC50,CAKI-1; [2],> 100 µM
same,GI50,SK-OV-3,3.52 µM
same,TGI,SK-OV-3,20.5 µM
same,CC50,SK-OV-3; [2],> 100 µM
same,GI50,OVCAR-4,9.14 µM
same,TGI,OVCAR-4,> 100 µM
same,CC50,OVCAR-4; [2],> 100 µM
same,GI50,OVCAR-5,15.2 µM
same,TGI,OVCAR-5,90.3 µM
same,CC50,OVCAR-5; [2],> 100 µM
same,GI50,UACC-257,23.5 µM
same,TGI,UACC-257,75.2 µM
same,CC50,UACC-257; [2],> 100 µM
same,GI50,UACC-62,13.5 µM
same,TGI,UACC-62,32.2 µM
same,CC50,UACC-62; [2],77 µM
same,GI50,SK-MEL-2,15.1 µM
same,TGI,SK-MEL-2,42.7 µM
same,CC50,SK-MEL-2; [2],> 100 µM
same,GI50,SNB-19,9.02 µM
same,TGI,SNB-19,> 100 µM
same,CC50,SNB-19; [2],> 100 µM
same,GI50,SF-268,17.1 µM
same,TGI,SF-268,> 100 µM
same,CC50,SF-268; [2],> 100 µM
same,GI50,KM12,28.4 µM
same,TGI,KM12,> 100 µM
same,CC50,KM12; [2],> 100 µM
same,GI50,SW-620,39.7 µM
same,TGI,SW-620,> 100 µM
same,CC50,SW-620; [2],> 100 µM
same,GI50,HCT-116,24.9 µM
same,TGI,HCT-116,> 100 µM
same,CC50,HCT-116; [2],> 100 µM
same,GI50,HCC 2998,37.6 µM
same,TGI,HCC 2998,> 100 µM
same,CC50,HCC 2998; [2],> 100 µM
same,GI50,COLO 205,27.5 µM
same,TGI,COLO 205,> 100 µM
same,CC50,COLO 205; [2],> 100 µM
same,GI50,NCI-H460,22.4 µM
same,TGI,NCI-H460,> 100 µM
same,CC50,NCI-H460; [2],> 100 µM
same,GI50,NCI-H322M,0.36 µM
same,TGI,NCI-H322M,6.64 µM
same,CC50,NCI-H322M; [2],> 100 µM
same,GI50,NCI-H226,22.3 µM
same,TGI,NCI-H226,> 100 µM
same,CC50,NCI-H226; [2],> 100 µM
same,GI50,HOP-62,21.1 µM
same,TGI,HOP-62,84.4 µM
same,CC50,HOP-62; [2],> 100 µM
same,GI50,A549,19.2 µM
same,TGI,A549,> 100 µM
same,CC50,A549; [2],> 100 µM
same,GI50,SR,19.1 µM
same,TGI,SR,75.6 µM
same,CC50,SR; [2],> 100 µM
same,GI50,RPMI-8226,20.5 µM
same,TGI,RPMI-8226,78.9 µM
same,CC50,RPMI-8226; [2],> 100 µM
same,GI50,CCRF-CEM,16.4 µM
same,TGI,CCRF-CEM,> 100 µM
same,CC50,CCRF-CEM; [2],> 100 µM
